# Results: publication PMC9722229 (European journal of pharmacology, 2019)
# Where two headings read alike, the source gives them in different places.
# Columns and labels:
# hERG channel = hERG channel (Homo sapiens, UniProt Q12809)
# M2 = M2 (Homo sapiens, UniProt P08172); assay: biochemical; details: read-out: % Inhibition of Binding at 10 μM D-578
# [1] = test system: immobility in the forced swimming test; assay: Forced swimming test in rats after oral administration; format: in vivo, rat; details: for Immobility in the rat forced swimming test compared to vehicle: sub-chronic, 1 h before test, mesylate salt
# Outline: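 Male Sprague-Dawley rats (200-225 g), naive, used once, were given a Porsolt two-session test. The pretest was a 15 min swim and the test a 5 min swim 24 h later, in a 24.5 × 35.5 cm cylinder with 22 cm water at 24-25 °C. Mesylate salt in 3% β-hydroxypropyl cyclodextrin/saline was given p.o. 15 min after pretest and 1 h before test. Blinded video scoring of immobility; one-way ANOVA.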
# 5HT5a = 5HT5a (Homo sapiens, UniProt P47898); assay: NIMH PDSP receptor binding assay; details: read-out: % Inhibition of Binding at 10 μM D-578
# 5HT6 = 5HT6 (Homo sapiens, UniProt P50406); assay: NIMH PDSP receptor binding assay; details: read-out: % Inhibition of Binding at 10 μM D-578
# 5HT2a = 5HT2a (Homo sapiens, UniProt P28223); assay: NIMH PDSP receptor binding assay
# Alpha2B = Alpha2B (Homo sapiens, UniProt P18089); assay: NIMH PDSP receptor binding assay; details: read-out: % Inhibition of Binding at 10 μM D-578
# GABA A = assay: NIMH PDSP receptor binding assay; details: [3H]Muscimol, mean of 4 determinations
# DAT = DAT (Rattus norvegicus, UniProt P23977); assay: Inhibition of [3H]DA uptake in rat striatum synaptosomes; format: biochemical
# H1 = H1 (Homo sapiens, UniProt P35367); assay: NIMH PDSP receptor binding assay; details: read-out: % Inhibition of Binding at 10 μM D-578
# 5HT1a = 5HT1a (Homo sapiens, UniProt P08908); assay: NIMH PDSP receptor binding assay; details: read-out: % Inhibition of Binding at 10 μM D-578
# Alpha1D = Alpha1D (Homo sapiens, UniProt P25100); assay: NIMH PDSP receptor binding assay; details: read-out: % Inhibition of Binding at 10 μM D-578
# SERT = SERT (Rattus norvegicus, UniProt P31652); assay: Inhibition of [3H]5-HT uptake in rat cerebral cortex synaptosomes; format: biochemical
# Beta2 = Beta2 (Homo sapiens, UniProt P07550); assay: NIMH PDSP receptor binding assay
# D2 = D2 (Homo sapiens, UniProt P14416); assay: NIMH PDSP receptor binding assay
# 5HT2b = 5HT2b (Homo sapiens, UniProt P41595); assay: NIMH PDSP receptor binding assay
# Beta1 = Beta1 (Homo sapiens, UniProt P08588); assay: NIMH PDSP receptor binding assay; details: read-out: % Inhibition of Binding at 10 μM D-578
# BZP Rat Brain Site = assay: NIMH PDSP receptor binding assay; details: 3H-Flunitrazepam, mean of 4 determinations
# mGlur5 = mGlur5 (Rattus norvegicus, UniProt P31424); assay: NIMH PDSP receptor binding assay; details: read-out: % Inhibition of Binding at 10 μM D-578
# 5HT3 = 5HT3 (Homo sapiens, UniProt P46098); assay: NIMH PDSP receptor binding assay; details: read-out: % Inhibition of Binding at 10 μM D-578
# D3 = D3 (Homo sapiens, UniProt P35462); assay: NIMH PDSP receptor binding assay
# Beta3 = Beta3 (Homo sapiens, UniProt P13945); assay: NIMH PDSP receptor binding assay
# 5HT7 = 5HT7 (Homo sapiens, UniProt P34969); assay: NIMH PDSP receptor binding assay; details: read-out: % Inhibition of Binding at 10 μM D-578
# δ-opioid = δ-opioid (Homo sapiens, UniProt P41143); assay: NIMH PDSP receptor binding assay; details: read-out: % Inhibition of Binding at 10 μM D-578
# Alpha2C = Alpha2C (Homo sapiens, UniProt P18825); assay: NIMH PDSP receptor binding assay
# 5HT1d = 5HT1d (Homo sapiens, UniProt P28221); assay: NIMH PDSP receptor binding assay
# V1B = V1B (Homo sapiens, UniProt P47901); assay: NIMH PDSP receptor binding assay; details: read-out: % Inhibition of Binding at 10 μM D-578
# H4 = H4 (Homo sapiens, UniProt Q9H3N8); assay: NIMH PDSP receptor binding assay; details: read-out: % Inhibition of Binding at 10 μM D-578
# 5HT2c = 5HT2c (Homo sapiens, UniProt P28335); assay: NIMH PDSP receptor binding assay
# locomotor activity = assay: Locomotor activity test; format: in vivo, rat; details: 25 mg/kg oral, rats, up to 120 min
# Outline: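 Sprague-Dawley rats were acclimated for 1 h in automated activity chambers, then dosed by oral gavage with test compound (25 mg/kg) or vehicle. Distance travelled was recorded for 2 h after dosing, matching the forced-swim timing. n = 4-7 rats/group.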
# cloned human SERT = cloned human SERT (Homo sapiens, UniProt P31645); format: cell-based
# PBR = PBR (Rattus norvegicus, UniProt P16257); assay: NIMH PDSP receptor binding assay; details: read-out: % Inhibition of Binding at 10 μM D-578
# cloned human DAT = cloned human DAT (Homo sapiens, UniProt Q01959); assay: Inhibition of [3H]DA uptake in HEK 293 cells expressing cloned human transporter; format: cell-based
# M4 = M4 (Homo sapiens, UniProt P08173); assay: biochemical; format: binding
# M5 = M5 (Homo sapiens, UniProt P08912); assay: biochemical; format: binding
# V2 = V2 (Homo sapiens, UniProt P30518); assay: NIMH PDSP receptor binding assay; details: read-out: % Inhibition of Binding at 10 μM D-578
# 5HT1b = 5HT1b (Homo sapiens, UniProt P28222); assay: NIMH PDSP receptor binding assay; details: read-out: % Inhibition of Binding at 10 μM D-578
# M3 = M3 (Homo sapiens, UniProt P20309); assay: biochemical; details: read-out: % Inhibition of Binding at 10 μM D-578
# D4 = D4 (Homo sapiens, UniProt P21917); assay: NIMH PDSP receptor binding assay; details: read-out: % Inhibition of Binding at 10 μM D-578
# H3 = H3 (Homo sapiens, UniProt Q9Y5N1); assay: NIMH PDSP receptor binding assay; details: read-out: % Inhibition of Binding at 10 μM D-578
# κ-opioid = κ-opioid (Homo sapiens, UniProt P41145); assay: NIMH PDSP receptor binding assay
# V1A = V1A (Homo sapiens, UniProt P37288); assay: NIMH PDSP receptor binding assay; details: read-out: % Inhibition of Binding at 10 μM D-578
# Alpha2A = Alpha2A (Homo sapiens, UniProt P08913); assay: NIMH PDSP receptor binding assay; details: read-out: % Inhibition of Binding at 10 μM D-578
# D1 = D1 (Homo sapiens, UniProt P21728); assay: NIMH PDSP receptor binding assay; details: read-out: % Inhibition of Binding at 10 μM D-578
# cloned human NET = cloned human NET (Homo sapiens, UniProt P23975); assay: cell-based; format: cell-based
# [2] = Oral absorption and brain penetration; format: in vivo; details: unpublished data
# Alpha1A = Alpha1A (Homo sapiens, UniProt P35348); assay: NIMH PDSP receptor binding assay; details: read-out: % Inhibition of Binding at 10 μM D-578
# Alpha1B = Alpha1B (Homo sapiens, UniProt P35368); assay: NIMH PDSP receptor binding assay; details: read-out: % Inhibition of Binding at 10 μM D-578
# M1 = M1 (Homo sapiens, UniProt P11229); assay: biochemical; details: read-out: % Inhibition of Binding at 10 μM D-578
# μ-Opioid = μ-Opioid (Homo sapiens, UniProt P35372); assay: NIMH PDSP receptor binding assay; details: read-out: % Inhibition of Binding at 10 μM D-578
# Oxytocin = Oxytocin (Homo sapiens, UniProt P30559); assay: NIMH PDSP receptor binding assay
# D5 = D5 (Homo sapiens, UniProt P21918); assay: NIMH PDSP receptor binding assay; details: read-out: % Inhibition of Binding at 10 μM D-578
# [3] = test system: conditioned fear behavior; assay: Single prolonged stress; format: in vivo, rat; details: SPS rats, D-578 10 mg/kg, paroxetine 5 mg/kg; for Freezing behavior during the extinction retention session (SPS-induced deficit) / Freezing behavior during the extinction session (SPS-induced deficit): i.p. 90 min prior to each session; for Shock reactivity during acquisition compared to the control group: i.p., five 1 mA shocks
# H2 = H2 (Homo sapiens, UniProt P25021); assay: NIMH PDSP receptor binding assay
# [4] = read-out: % Inhibition of Binding at 10 μM D-578
# hERG channel, sequence (Q12809 whole entry): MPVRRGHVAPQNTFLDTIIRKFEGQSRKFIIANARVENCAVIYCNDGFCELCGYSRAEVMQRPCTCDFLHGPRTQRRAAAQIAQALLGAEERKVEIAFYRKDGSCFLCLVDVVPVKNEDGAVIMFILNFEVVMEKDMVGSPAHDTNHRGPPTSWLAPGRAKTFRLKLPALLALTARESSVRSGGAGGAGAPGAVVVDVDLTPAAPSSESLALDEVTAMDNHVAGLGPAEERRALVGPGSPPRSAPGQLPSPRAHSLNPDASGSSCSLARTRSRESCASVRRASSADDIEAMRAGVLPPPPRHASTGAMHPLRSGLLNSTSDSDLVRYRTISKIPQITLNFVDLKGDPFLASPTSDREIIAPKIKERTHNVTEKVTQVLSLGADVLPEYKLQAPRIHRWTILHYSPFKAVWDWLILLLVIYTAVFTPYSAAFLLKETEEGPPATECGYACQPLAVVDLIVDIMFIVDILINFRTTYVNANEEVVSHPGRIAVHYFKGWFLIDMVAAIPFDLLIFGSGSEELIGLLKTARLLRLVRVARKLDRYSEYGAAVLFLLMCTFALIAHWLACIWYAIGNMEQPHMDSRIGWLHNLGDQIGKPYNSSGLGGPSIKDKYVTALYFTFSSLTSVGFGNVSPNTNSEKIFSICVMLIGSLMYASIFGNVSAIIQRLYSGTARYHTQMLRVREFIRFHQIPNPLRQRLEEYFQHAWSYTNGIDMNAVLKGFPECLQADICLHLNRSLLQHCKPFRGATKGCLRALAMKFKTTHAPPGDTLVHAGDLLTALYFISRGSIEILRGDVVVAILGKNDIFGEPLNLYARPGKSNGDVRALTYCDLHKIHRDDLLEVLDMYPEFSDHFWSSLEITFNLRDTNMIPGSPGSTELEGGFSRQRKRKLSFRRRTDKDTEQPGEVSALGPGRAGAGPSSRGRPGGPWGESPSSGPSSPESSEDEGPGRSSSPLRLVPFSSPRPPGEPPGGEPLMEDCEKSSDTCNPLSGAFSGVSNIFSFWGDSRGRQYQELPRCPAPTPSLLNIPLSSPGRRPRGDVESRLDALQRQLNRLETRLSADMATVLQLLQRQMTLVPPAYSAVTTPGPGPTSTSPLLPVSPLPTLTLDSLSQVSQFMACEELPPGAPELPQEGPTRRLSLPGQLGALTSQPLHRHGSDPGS
# 5HT2c, sequence (P28335 33-458): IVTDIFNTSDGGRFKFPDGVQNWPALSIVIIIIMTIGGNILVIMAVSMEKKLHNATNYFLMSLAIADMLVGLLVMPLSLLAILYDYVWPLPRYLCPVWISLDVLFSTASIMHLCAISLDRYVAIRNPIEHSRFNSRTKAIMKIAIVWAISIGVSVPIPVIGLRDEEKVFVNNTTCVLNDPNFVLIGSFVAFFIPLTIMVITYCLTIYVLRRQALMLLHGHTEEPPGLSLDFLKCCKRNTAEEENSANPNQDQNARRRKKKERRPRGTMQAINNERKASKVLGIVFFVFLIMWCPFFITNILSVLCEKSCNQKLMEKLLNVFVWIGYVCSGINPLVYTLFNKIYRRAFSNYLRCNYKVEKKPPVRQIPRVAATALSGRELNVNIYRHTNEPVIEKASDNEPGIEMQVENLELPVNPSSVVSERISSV
# M5, sequence (P08912 whole entry): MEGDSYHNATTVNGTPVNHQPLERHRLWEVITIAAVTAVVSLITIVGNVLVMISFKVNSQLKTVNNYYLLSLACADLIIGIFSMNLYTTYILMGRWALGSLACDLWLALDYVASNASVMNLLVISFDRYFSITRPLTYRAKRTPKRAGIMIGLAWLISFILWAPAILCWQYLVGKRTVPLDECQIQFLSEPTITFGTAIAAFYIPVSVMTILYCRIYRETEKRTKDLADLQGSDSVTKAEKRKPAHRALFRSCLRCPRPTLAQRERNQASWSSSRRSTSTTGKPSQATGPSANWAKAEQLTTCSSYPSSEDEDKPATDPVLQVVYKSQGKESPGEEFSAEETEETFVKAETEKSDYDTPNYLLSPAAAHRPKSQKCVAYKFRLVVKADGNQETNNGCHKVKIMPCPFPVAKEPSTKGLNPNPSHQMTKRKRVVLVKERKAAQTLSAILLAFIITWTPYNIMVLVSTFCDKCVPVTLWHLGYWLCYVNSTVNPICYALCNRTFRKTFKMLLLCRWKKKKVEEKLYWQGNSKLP
# H2, sequence (P25021 whole entry): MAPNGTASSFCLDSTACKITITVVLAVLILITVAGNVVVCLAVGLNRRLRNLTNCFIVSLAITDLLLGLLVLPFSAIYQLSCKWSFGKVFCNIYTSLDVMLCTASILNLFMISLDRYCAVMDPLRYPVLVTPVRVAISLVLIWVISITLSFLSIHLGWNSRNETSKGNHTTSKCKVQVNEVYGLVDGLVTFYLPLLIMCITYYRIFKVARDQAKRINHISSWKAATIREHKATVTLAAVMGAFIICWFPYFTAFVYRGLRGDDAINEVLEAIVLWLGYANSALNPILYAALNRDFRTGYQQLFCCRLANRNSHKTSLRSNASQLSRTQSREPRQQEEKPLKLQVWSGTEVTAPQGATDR
# Alpha2C, sequence (P18825 whole entry): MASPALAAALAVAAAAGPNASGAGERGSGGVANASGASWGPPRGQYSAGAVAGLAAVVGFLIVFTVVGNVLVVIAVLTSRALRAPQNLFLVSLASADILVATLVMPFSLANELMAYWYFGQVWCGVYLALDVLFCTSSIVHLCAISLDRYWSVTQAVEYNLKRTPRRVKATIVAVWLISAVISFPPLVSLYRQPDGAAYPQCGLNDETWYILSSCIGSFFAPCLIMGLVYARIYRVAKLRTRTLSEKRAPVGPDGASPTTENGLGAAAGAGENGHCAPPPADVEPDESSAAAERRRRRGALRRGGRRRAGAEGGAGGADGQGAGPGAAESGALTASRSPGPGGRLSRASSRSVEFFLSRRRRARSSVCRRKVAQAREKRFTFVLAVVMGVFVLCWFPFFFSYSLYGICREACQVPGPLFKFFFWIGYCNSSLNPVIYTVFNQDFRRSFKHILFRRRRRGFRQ
# D3, sequence (P35462 whole entry): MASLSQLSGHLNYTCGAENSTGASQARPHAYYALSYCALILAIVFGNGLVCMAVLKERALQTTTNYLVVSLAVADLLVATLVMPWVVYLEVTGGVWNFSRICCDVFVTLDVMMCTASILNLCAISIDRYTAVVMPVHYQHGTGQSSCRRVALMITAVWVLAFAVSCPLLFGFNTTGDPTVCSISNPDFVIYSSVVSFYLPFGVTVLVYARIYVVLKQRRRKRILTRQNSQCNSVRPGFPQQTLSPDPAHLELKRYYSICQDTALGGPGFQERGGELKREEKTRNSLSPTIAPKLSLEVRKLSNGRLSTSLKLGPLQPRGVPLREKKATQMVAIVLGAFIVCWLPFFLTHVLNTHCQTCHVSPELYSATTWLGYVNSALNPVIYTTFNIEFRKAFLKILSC
# 5HT2a, sequence (P28223 whole entry): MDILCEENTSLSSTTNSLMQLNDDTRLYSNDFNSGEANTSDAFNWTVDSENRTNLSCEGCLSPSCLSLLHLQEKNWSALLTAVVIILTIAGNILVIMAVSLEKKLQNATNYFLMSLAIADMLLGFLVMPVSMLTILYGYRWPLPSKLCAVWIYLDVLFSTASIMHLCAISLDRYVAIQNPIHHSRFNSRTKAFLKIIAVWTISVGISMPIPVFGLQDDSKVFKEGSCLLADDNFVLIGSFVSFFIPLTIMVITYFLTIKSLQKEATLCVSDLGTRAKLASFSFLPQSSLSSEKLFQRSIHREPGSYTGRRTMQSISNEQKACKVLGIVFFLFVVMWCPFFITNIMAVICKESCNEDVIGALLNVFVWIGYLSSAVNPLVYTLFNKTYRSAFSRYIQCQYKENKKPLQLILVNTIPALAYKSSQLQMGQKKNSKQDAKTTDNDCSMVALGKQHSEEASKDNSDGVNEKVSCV
# M4, sequence (P08173 whole entry): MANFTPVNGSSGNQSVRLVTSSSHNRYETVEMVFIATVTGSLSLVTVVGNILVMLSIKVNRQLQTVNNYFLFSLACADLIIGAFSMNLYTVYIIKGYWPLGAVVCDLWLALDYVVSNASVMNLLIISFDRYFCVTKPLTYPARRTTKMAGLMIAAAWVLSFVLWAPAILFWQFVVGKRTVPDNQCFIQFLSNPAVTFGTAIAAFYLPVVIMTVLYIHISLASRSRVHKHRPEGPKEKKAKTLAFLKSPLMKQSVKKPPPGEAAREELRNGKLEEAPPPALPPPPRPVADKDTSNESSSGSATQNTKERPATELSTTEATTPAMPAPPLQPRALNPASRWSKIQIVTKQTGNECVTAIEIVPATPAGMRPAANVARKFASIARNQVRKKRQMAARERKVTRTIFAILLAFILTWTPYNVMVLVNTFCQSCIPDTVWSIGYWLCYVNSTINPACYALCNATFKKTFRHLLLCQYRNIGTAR
# Oxytocin, sequence (P30559 whole entry): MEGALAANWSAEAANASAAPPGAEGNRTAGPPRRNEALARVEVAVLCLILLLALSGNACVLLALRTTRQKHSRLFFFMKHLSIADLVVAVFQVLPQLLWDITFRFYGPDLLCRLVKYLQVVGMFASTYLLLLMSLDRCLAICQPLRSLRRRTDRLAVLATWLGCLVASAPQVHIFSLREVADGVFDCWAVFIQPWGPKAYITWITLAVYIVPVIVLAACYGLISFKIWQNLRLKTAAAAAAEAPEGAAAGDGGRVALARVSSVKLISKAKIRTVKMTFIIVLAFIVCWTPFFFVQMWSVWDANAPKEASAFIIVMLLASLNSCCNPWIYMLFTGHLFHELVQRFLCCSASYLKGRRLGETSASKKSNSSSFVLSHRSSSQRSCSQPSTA
# PBR, sequence (P16257 whole entry): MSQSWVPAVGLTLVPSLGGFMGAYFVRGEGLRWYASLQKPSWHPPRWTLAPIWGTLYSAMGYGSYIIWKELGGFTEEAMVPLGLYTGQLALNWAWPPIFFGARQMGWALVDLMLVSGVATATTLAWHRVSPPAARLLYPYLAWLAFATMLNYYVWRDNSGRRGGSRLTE
smiles,measurement,setting,value
"COc1cc(N)c(Cl)cc1C(=O)NC1CCN(CCCOc2ccc(F)cc2)CC1OC (stereo not shown) [Cisapride, reference compound]",Hill Slope,hERG channel; human,1.01 ± 0.07
"Nc1nc2ccc(CN[C@@H]3CO[C@H](C(c4ccc(F)cc4)c4ccc(F)cc4)C[C@H]3O)cc2s1 [D-578, (2S,4R,5R)-5-(((2-aminobenzo[d]thiazol-6-yl)methyl)amino)-2-(bis(4-fluorophenyl)methyl)tetrahydro-2H-pyran-4-ol]",inhibition at 10 µM,M2,20.9%
same,Immobility in the rat forced swimming test compared to vehicle,[1]; 10 mg/kg p.o.,significantly reduced
same,Immobility in the rat forced swimming test compared to vehicle,[1]; 15 mg/kg p.o.,significantly reduced
same,Reduction of immobility compared to control,"[1]; 25 mg/kg PO, forced swimming test in rats",greater than 90%
same,Immobility in the rat forced swimming test compared to vehicle,[1]; 25 mg/kg p.o.,marked reduction of immobility
same,inhibition at 10 µM,5HT5a,35.2%
same,inhibition at 10 µM,5HT6,12.8%
same,Ki,5HT2a,1640 nM
same,inhibition at 10 µM,5HT2a; [4],62.5%
same,inhibition at 10 µM,Alpha2B,6.3%
same,% Inhibition of Binding at 10 μM D-578,GABA A,2.3%
same,Ki,DAT,16.2 ± 2 nM
same,inhibition at 10 µM,H1,11%
same,inhibition at 10 µM,5HT1a,19.9%
same,inhibition at 10 µM,Alpha1D,24.7%
same,Ki,SERT,16.2 ± 1.5 nM
same,Ki,Beta2,> 10000 nM
same,inhibition at 10 µM,Beta2; [4],59.4%
same,Ki,D2,773 nM
same,inhibition at 10 µM,D2; [4],62.3%
same,Ki,5HT2b,425 nM
same,inhibition at 10 µM,5HT2b; [4],80.3%
same,inhibition at 10 µM,Beta1,45.6%
same,% Inhibition of Binding at 10 μM D-578,BZP Rat Brain Site,28.8%
same,inhibition at 10 µM,mGlur5,52.8%
same,inhibition at 10 µM,5HT3,8.5%
same,Ki,D3,2610 nM
same,inhibition at 10 µM,D3; [4],56.4%
same,Ki,Beta3,2700 nM
same,inhibition at 10 µM,Beta3; [4],59.8%
same,inhibition at 10 µM,5HT7,28.9%
same,inhibition at 10 µM,δ-opioid,24.1%
same,Ki,Alpha2C,2010 nM
same,inhibition at 10 µM,Alpha2C; [4],72%
same,Ki,5HT1d,702 nM
same,inhibition at 10 µM,5HT1d; [4],72%
same,inhibition at 10 µM,V1B,7.8%
same,inhibition at 10 µM,H4,2.4%
same,Ki,5HT2c,73 nM
same,inhibition at 10 µM,5HT2c; [4],96.3%
same,"Locomotor activity, distance travelled vs vehicle",locomotor activity,not significantly different from vehicle
same,Ki,cloned human SERT,20.6 ± 3.8 nM
same,inhibition at 10 µM,PBR,10.6%
same,Ki,cloned human DAT,29.6 ± 6.95 nM
same,Ki,M4,> 10000 nM
same,inhibition at 10 µM,M4; [4],55%
same,Ki,M5,> 10000 nM
same,inhibition at 10 µM,M5; [4],84.4%
same,inhibition at 10 µM,V2,21%
same,inhibition at 10 µM,5HT1b,13.6%
same,inhibition at 10 µM,M3,7.5%
same,inhibition at 10 µM,D4,20.9%
same,inhibition at 10 µM,H3,19.6%
same,Ki,κ-opioid,1390 nM
same,inhibition at 10 µM,κ-opioid; [4],68.9%
same,inhibition at 10 µM,V1A,44.6%
same,inhibition at 10 µM,Alpha2A,22.6%
same,inhibition at 10 µM,D1,11%
same,Ki,cloned human NET,6.1 ± 1.14 nM
same,Times more potent at NET compared to DAT and SERT,cloned human NET; cloned human transporters,3-4 times
same,Oral absorption and brain penetration,[2],gets absorbed orally and penetrates into the brain well
same,inhibition at 10 µM,Alpha1A,18.6%
same,inhibition at 10 µM,Alpha1B,38.3%
same,Inhibition of the hERG channel (in words),hERG channel; Thallium flux assay,almost no inhibition
same,Hill Slope,"hERG channel; Tl+ flux assay, inhibition of hERG channel",1.471 ± 0.23
same,inhibition at 10 µM,M1,97.2%
same,inhibition at 10 µM,μ-Opioid,11.7%
same,Ki,Oxytocin,> 10000 nM
same,inhibition at 10 µM,Oxytocin; [4],53.1%
same,inhibition at 10 µM,D5,37.4%
same,Freezing behavior during the extinction retention session (SPS-induced deficit),[3],froze significantly less
same,Freezing behavior during the extinction session (SPS-induced deficit),[3],froze less
same,Shock reactivity during acquisition compared to the control group,[3],no effect
same,Ki,H2,42 nM
same,inhibition at 10 µM,H2; [4],94.1%
"Fc1ccc([C@@H]2CCNC[C@H]2COc2ccc3c(c2)OCO3)cc1 [paroxetine, reference compound]",Freezing behavior during the extinction retention session (SPS-induced deficit),[3],did not reverse
same,Freezing behavior during the extinction session (SPS-induced deficit),[3],did not reverse
same,Shock reactivity during acquisition compared to the control group,[3],no effect
